Compound activity as filed in PubChem.
Rows were chosen to be rich in hits. Some 1.4% of all compounds tested hit in one or more screens of this group.
CSN deneddyl inh: CSN deneddylation inhibition; inhibition, % at 12.5 µM; Purified CSN, SCF-Nedd8-OG deneddylation, fluorescence polarization; hit rate 0.38% among 360,000; Q92905;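 active = pattern-corrected inhibition above about 35%, with an unprinted fluorescence ratio check between 0.5 and 1.5, limit read from the data, passing the limit was not always enough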
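Material: purified human Csn5 enzyme expressed in HEK293T cells / Medium: Tris buffer pH 7.5, NaCl, DTT, Tween-20, trehalose, ovalbumin / Compound dosing: 12.5 µM single point / Schedule: 90 min incubation of compound, enzyme and substrate at room temperature / Signal: fluorescence polarization of the substrate / Control set: no-enzyme wells high, enzyme-with-substrate wells low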
HNF4A DNA FP: change in binding of human HNF4 alpha to DNA; HNF4a-FITC DNA binding, fluorescence polarization, 1 h; activity change, % at 10 µM; hit rate 0.3% among 360,000; AID 1224865; in the data active = activity change above about 30%, passing the limit was not always enough
Target sequence (P41235 whole entry, looked up): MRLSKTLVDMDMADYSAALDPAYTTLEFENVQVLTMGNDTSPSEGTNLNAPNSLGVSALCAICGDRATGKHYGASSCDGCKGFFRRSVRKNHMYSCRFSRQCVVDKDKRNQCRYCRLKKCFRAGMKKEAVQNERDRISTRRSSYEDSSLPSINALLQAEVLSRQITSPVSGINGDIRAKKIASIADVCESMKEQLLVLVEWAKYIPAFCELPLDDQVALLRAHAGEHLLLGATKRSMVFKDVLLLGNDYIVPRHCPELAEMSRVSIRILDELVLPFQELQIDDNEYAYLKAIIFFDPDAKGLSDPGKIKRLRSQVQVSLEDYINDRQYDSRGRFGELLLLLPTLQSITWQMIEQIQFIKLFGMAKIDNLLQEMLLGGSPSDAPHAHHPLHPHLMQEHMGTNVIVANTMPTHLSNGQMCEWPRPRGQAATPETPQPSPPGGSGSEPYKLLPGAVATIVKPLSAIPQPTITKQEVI
IDE cell activ: boosts human insulin-degrading enzyme activity in HEK cells. FAbeta-B cleavage, fluorescence polarization; 0% vehicle, 100% cell-free pure enzyme wells. activation, % at 5.96 µM. hit rate 0.073% among 340,000. AID 493087;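 active = activation above the mean of all tested compounds plus 3 SD, set per screening campaign, cut at about 17% in these data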
IDE cell inh: inhibitors of human insulin-degrading enzyme in cells; P14735; HEK cells, FAbetaB cleavage, fluorescence polarization; inhibition, % at 5.59 µM; hit rate 0.41% among 320,000;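 active = percent inhibition above the average of all tested compounds plus 3 SD, set per screening campaign, cut at about 16% in these data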;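 also: IDE supplied by intact live HEK cells; FP after avidin binding of uncleaved biotin substrate so inhibition keeps polarization high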
TPT1 inhibitor: inhibitors of Candida albicans tRNA 2'-phosphotransferase TPT1; recombinant caTPT1, FP RNA substrate dephosphorylation; inhibition, % at 5 µM; hit rate 0.81% among 300,000; AID 1962;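 active = inhibition above the mean of all tested compounds plus 3 SD, set per screening campaign, cut at about 24% in these data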
TPT1 inh confirm: TPT1 (C. albicans) inhibition, confirmation; recombinant caTPT1, fluorescence polarization, RNase T1 coupled; hit rate 74% among 2,400; shares compounds with TPT1 inhibitor; inhibition, % at 5 µM; AID 2149;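 active = inhibition above the primary screen limit, the mean inhibition of all tested compounds plus 3 SD, cut at about 25% in these data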
RNase T1 inh: blocks Aspergillus oryzae RNase T1, a TPT1 counter-screen; shares compounds with TPT1 inhibitor; RNase T1 cleavage, fluorescence polarization, 1536-well; inhibition, % at 5 µM; hit rate 83% among 2,400; AID 2153;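 active = inhibition above the solvent-only control well mean plus 3 SD, limit set per screening run, cut at about 23% in these data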;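 also: inhibitors block cleavage so intact labeled substrate keeps polarization high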
Target sequence (P00651 whole entry, looked up): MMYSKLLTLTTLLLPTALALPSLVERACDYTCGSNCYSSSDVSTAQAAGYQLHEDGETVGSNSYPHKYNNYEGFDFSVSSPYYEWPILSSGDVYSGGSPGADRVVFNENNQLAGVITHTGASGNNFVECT
IDE inh confirm: cellular human IDE inhibition, confirmation; shares compounds with IDE cell inh; HEK cells, FAbetaB cleavage, fluorescence polarization; inhibition, % at 5.59 µM; hit rate 51% among 1,200;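 active = mean inhibition across triplicate wells above the cutoff set by the earlier primary insulin-degrading enzyme screen, cut at about 16% in these data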
HEK cytotox: kills HEK cells in IDE inhibitor counter-screen | hit rate 28% among 1,200 | inhibition, % at 5.59 µM | shares compounds with IDE cell inh | HEK293 cytotoxicity, ATP luminescence; in the data active = inhibition above about 22%
Each line names hits and unclear results; the compound was inactive in the other large screens (follow-up assays come after a bar, where shown).

Cc1cccc(NC(=O)c2cc(S(=O)(=O)N3CCCC3)cn2C)c1	none
O=C(OCCN1C(=O)c2cccc3c(N4CCOCC4)ccc(c23)C1=O)c1ccccc1Cl	IDE cell inh 113, TPT1 inhibitor 53 | TPT1 inh confirm 63 | RNase T1 inh 70 | IDE inh confirm 96 | HEK cytotox 50
CN(C)c1ccc(C2C=C(c3ccc(Cl)cc3OC(F)F)Nc3ncnn32)cc1 (stereo not drawn)	IDE cell inh 21, TPT1 inhibitor 49 | TPT1 inh confirm 43 | RNase T1 inh 56 | IDE inh confirm 28 | HEK cytotox 61
COC(=O)c1cc(C)ccc1/C=C1/Cc2c(C)cc(C)cc2C1=O	none (no result: IDE cell inh, TPT1 inhibitor)
Cc1ccc(C(=O)NCc2ccco2)cc1[N+](=O)[O-]	none
Cc1ccc(CN2C(=O)N/C(=C\c3ccc(-c4ccc(C(=O)O)cc4C)o3)C2=O)cc1	none
Cc1ccc(S(=O)(=O)N2CC3C(=O)CC(c4ccccc4)N(S(=O)(=O)c4ccc(C)cc4)C3CC2c2cccc(Cl)c2)cc1 (stereo not drawn)	none (no result: IDE cell activ, IDE cell inh, TPT1 inhibitor)
CN(c1ccccc1)c1ccc(/C=C/[N+](=O)[O-])cc1	IDE cell inh 32, TPT1 inhibitor 42 | TPT1 inh confirm 55 | RNase T1 inh 71 | IDE inh confirm 26 | HEK cytotox 117
COc1cc(/C=C2\SC(=Nc3ccccc3)NC2=O)cc(Cl)c1O	IDE cell inh 134, TPT1 inhibitor 105 | TPT1 inh confirm 114 | RNase T1 inh 110 | IDE inh confirm 150 | HEK cytotox 28
O=C(N/N=C/c1c(O)ccc2ccccc12)c1ccc(CO)nc1	HNF4A DNA FP 42, IDE cell inh 27, TPT1 inhibitor 82 | TPT1 inh confirm 91 | RNase T1 inh 93 | IDE inh confirm 39 | HEK cytotox 73
COc1cc(/C=C/c2nc3ccccc3c(=O)[nH]2)cc(Cl)c1O	HNF4A DNA FP 40, IDE cell inh 27, TPT1 inhibitor 41 | TPT1 inh confirm 71 | RNase T1 inh 74 | IDE inh confirm 100 | HEK cytotox inactive
COc1ccc(C(=O)/C=C/c2ccc(N(C)C)cc2)c(OC)c1	IDE cell inh 82, TPT1 inhibitor 101 | TPT1 inh confirm 103 | RNase T1 inh 102 | IDE inh confirm 26 | HEK cytotox 47
CSCCC(C(=O)Nc1c(C)cccc1C)n1c(COc2ccc(C)cc2)nc2ccccc21 (stereo not drawn)	none (no result: IDE cell activ, IDE cell inh, TPT1 inhibitor)
CCCCCCN1C=CC=C/C1=C\C=C(C#N)C#N	IDE cell inh 25, TPT1 inhibitor 61 (no result: IDE cell activ) | TPT1 inh confirm 73 | RNase T1 inh 84 | IDE inh confirm 35 | HEK cytotox inactive
O=C1c2cccc3c(N4CCCCC4)ccc(c23)C(=O)N1c1cccc(O)c1	IDE cell inh 124, TPT1 inhibitor 75 | TPT1 inh confirm 52 | RNase T1 inh 61 | IDE inh confirm 153 | HEK cytotox 25
OC(COCc1ccccc1)CN1CCN(c2ccccc2)CC1 (stereo not drawn)	none
CCOC(=O)C1=C(c2ccccc2)N=c2s/c(=C\c3cc(OC)c(OC)c(OC)c3)c(=O)n2C1c1cccs1 (stereo not drawn)	none
CC(=Nc1ccc(Br)cc1)c1sc2ccccc2c1O	IDE cell inh 20, TPT1 inhibitor 78 | TPT1 inh confirm 88 | RNase T1 inh 95 | IDE inh confirm 54 | HEK cytotox inactive
CO[C@@H]1CN(C)C(=O)c2ccc(NS(=O)(=O)c3c(C)noc3C)cc2OC[C@@H](C)NC[C@@H]1C	none (no result: IDE cell activ, IDE cell inh, TPT1 inhibitor)
CCNC(=O)C1CCCN(C(=O)Cc2cccs2)CC1 (stereo not drawn)	none (no result: IDE cell activ, IDE cell inh, TPT1 inhibitor)
C=CCN1C(=O)c2cccc3c(N4CCCCC4)ccc(c23)C1=O	IDE cell inh 22, TPT1 inhibitor 64 | TPT1 inh confirm 41 | RNase T1 inh 57 | IDE inh confirm 85 | HEK cytotox 24
COc1cc(OC)cc(-c2noc([C@H]3C[C@H](O)[C@@H](CO)O3)n2)c1	none (no result: IDE cell activ, IDE cell inh, TPT1 inhibitor)
CC1=C/C(=C\C=C(C#N)C#N)N(C)c2ccccc21	HNF4A DNA FP 71, IDE cell inh 81, TPT1 inhibitor 34 | TPT1 inh confirm 33 | RNase T1 inh 43 | IDE inh confirm 125 | HEK cytotox 23
CCOc1cc(-c2ccccc2)nc2c1CN(S(=O)(=O)c1ccc(C)cc1)C(c1cccc(Cl)c1)C2 (stereo not drawn)	none (no result: IDE cell activ, IDE cell inh, TPT1 inhibitor)
CC1CCC(=C(C#N)c2nc(-c3cc4ccccc4oc3=O)cs2)CC1 (stereo not drawn)	none
CCOC(=O)c1c(NC(=S)Nc2ccccc2)sc2c1CCCCC2	none
O=C(CN(Cc1ccccc1)C(=O)CCl)c1cccc(Br)c1	none
Cc1ccc(O)c(C(=O)c2cc(C#N)c(=O)n(-c3nccs3)c2)c1	IDE cell inh 51, TPT1 inhibitor 56 | TPT1 inh confirm 54 | RNase T1 inh 61 | IDE inh confirm 65 | HEK cytotox inactive
CC(=O)c1sc(N/N=C\c2c(O)ccc3ccccc23)nc1C	HNF4A DNA FP 83, IDE cell inh 23, TPT1 inhibitor 117 | TPT1 inh confirm 124 | RNase T1 inh 120 | IDE inh confirm 39 | HEK cytotox 38
N#CC1=C(N)Oc2cc(N)ccc2C1c1cccnc1 (stereo not drawn)	none
CCOC(=O)/C(=C/C=C1\Sc2ccccc2N1CC)C(C)=O	IDE cell inh 101, TPT1 inhibitor 174 | TPT1 inh confirm 189 | RNase T1 inh 170 | IDE inh confirm 143 | HEK cytotox inactive
CCN1C(=O)/C(=C/C=C2/Sc3ccccc3N2CCO)SC1=S	HNF4A DNA FP 36, IDE cell inh 20, TPT1 inhibitor 40 | TPT1 inh confirm 33 | RNase T1 inh 45 | IDE inh confirm 19 | HEK cytotox inactive
CC(=Nc1ccccc1)c1sc2ccccc2c1O	IDE cell inh 20, TPT1 inhibitor 31 | TPT1 inh confirm 51 | RNase T1 inh 67 | IDE inh confirm 51 | HEK cytotox inactive
O=C1OC/C(=C(/O)c2ccc(Cl)cc2)C1=O	none
O=C1C=C(Nc2ccccc2O)c2ccccc2C1=O	none
CSc1ccc(Cn2c(C)c(C(=O)NCc3ccc4c(c3)OCO4)sc2=O)cc1	none (no result: IDE cell activ, IDE cell inh, TPT1 inhibitor)
Cn1cc(/C=C/c2cc[n+](C)cc2)c2cc(Cl)ccc21	IDE cell inh 38, TPT1 inhibitor 60 | TPT1 inh confirm 68 | RNase T1 inh 70 | IDE inh confirm 62 | HEK cytotox 81
O=Cc1ccc(N2CCCC2)o1	none
